Only some compounds are listed: those with a hit (about 1.1% of all), similar ones and a draw of the others.
Vif inh – blocks HIV Vif function; HEK293T cells, Vif self-association by quenched fluorescence, imaging, 24 h; inhibition, % at 7.49 µM; 340,000 tested, 0.35% active; AID 602346; in the data active means inhibition above about 50%, passing the limit was not always enough
NR2E3 ag-1 – agonists of human NR2E3 nuclear receptor. inhibition of corepressor binding, % at 3.98 µM. 360,000 tested, 0.35% active. CHO-S Gal4-NCOR/VP16-NR2E3 two-hybrid, luciferase. Q9Y5X4. AID 602229;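 active means inhibition above the mean of all tested compounds plus 3 SD, cut at about 70% in these data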;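 further: 0% = DMSO with NR2E3 transfected cells and 100% = cells lacking NR2E3 construct; higher means lower luciferase signal from less NR2E3 corepressor binding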
DAGLB inh – diacylglycerol lipase beta (human) inhibition | inhibition, % at 5.17 µM | 340,000 tested, 0.059% active | Q8NCG7 | HEK293T DAGLB membrane lysate, EnzChek fluorogenic substrate; in the data active means inhibition above about 34%;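 further: 0% = enzyme with vehicle and 100% = wells lacking enzyme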
Target sequence (Q8NCG7 whole entry, looked up): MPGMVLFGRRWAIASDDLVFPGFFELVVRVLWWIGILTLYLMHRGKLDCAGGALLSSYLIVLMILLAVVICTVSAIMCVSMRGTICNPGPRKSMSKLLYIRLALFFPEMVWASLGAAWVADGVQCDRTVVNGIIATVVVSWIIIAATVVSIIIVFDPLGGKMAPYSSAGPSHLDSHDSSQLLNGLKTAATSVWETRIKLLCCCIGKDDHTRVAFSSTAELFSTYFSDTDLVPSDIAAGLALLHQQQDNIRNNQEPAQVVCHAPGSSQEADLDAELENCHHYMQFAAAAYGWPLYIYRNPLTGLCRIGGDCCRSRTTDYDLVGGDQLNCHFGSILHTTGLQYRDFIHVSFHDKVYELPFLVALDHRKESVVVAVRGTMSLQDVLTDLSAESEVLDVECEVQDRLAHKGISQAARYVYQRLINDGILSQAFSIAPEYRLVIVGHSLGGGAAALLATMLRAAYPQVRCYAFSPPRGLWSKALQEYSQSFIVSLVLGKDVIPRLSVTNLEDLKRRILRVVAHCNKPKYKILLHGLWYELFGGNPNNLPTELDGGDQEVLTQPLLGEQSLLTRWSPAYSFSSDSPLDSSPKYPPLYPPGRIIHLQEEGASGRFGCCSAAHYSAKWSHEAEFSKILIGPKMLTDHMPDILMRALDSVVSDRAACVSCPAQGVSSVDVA
core dimer inh – blocks dimerization of HCV core protein; AID 1899; TR-FRET GST/Flag-core106 dimerization, 1536-well; 300,000 tested, 0.33% active; inhibition, % at 5 µM;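 active means inhibition above the mean of all tested compounds plus 3 SD, set per screening campaign, cut at about 45% in these data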
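System – GST-tagged and Flag-tagged HCV core protein residues 1-106 · Repeats – one well for each compound · Technique – TR-FRET 671 and 617 nm emission · Doses – one concentration, 5 µM, in 0.5% DMSO · Times – 4 h, 22.5 °C incubation · Also added – Eu donor and XL665 acceptor anti-tag antibodies · Measure – percent inhibition of core106 dimerization signal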
MT1-MMP act inh – inhibitors of human MT1-MMP activation. P50281. HT1080 RFP-PRO-GFP cells, GFP/RFP ratio fluorescence, overnight; percent of plate control window, DMSO zero. GFP/RFP ratio change, % at 20 µM. 360,000 tested, 0.061% active. AID 651647;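 active means GFP/RFP ratio change of at least 30% with cell ATP level not reduced by more than half and red fluorescence within 50% of control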
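Read-out: GFP/RFP fluorescence ratio; Test system: RFP-PRO-GFP reporter HT1080 cells; Compound dosing: single-point 20 µM compound, 1% DMSO; Times: overnight compound exposure at 37 °C.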
NR2E3 ag-2 – activates human photoreceptor nuclear receptor NR2E3 | Q9Y5X4 | GST-NR2E3/biotin-RetCOR TR-FRET, 1536-well | inhibition of corepressor binding, % at 4.78 µM | AID 2300 | 320,000 tested, 0.12% active;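 active means percent inhibition above the cutoff of mean plus 3 SD of all tested compounds, set per screening campaign, cut at about 20% in these data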;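 further: 0% = DMSO wells and 100% = biotin wells as full block of FRET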
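system = GST-tagged NR2E3 plus biotinylated RetCOR corepressor | input = 1.35 nM GST-NR2E3 | also added = 7 nM biotin-RetCOR | schedule = 5 h incubation at 4 °C | measured by = TR-FRET with europium anti-GST and streptavidin-D2, 340 nm excitation | read-out = percent loss of FRET ratio relative to control wells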
MT1-MMP conf – blocks activation of human MT1-MMP in validation testing; shares compounds with MT1-MMP act inh; HT1080 RFP-PRO-GFP cells, GFP and RFP fluorescence ratio, overnight; inhibition, % at 20 µM; 200 tested, 10% active; AID 652235;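 active means inhibition of at least 50% in the primary cell screen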
* hit, by the source's call; i = inactive; . = no result given.

SMILES	Vif inh	NR2E3 ag-1	DAGLB inh	core dimer inh	MT1-MMP act inh	NR2E3 ag-2	MT1-MMP conf
CCOC(=O)c1ccccc1N1C(=O)CSC1=S	6	-10	0	2	30*	3	4
CC(=O)OC1c2ccccc2C(=O)N1c1ccccc1C (stereo unspecified)	-4	-13	1	4	2	4	.
Cc1cc(C)c2nc(SCC(=O)NC(=O)c3cccn3C)cc(C)c2c1	-4	-20	-4	15	3	4	.
Cc1cc(N2CCN(S(=O)(=O)c3ccc(Cl)cc3)CC2)c2ccccc2n1	-17	11	-3	9	-5	7	.
CC[n+]1c(/C=C/Nc2ccccc2)sc2ccccc21	-7	14	2	-4	38*	-1	41
CCSc1nc(=S)n(Cc2ccccc2)c(C)c1C(C)=O	-4	-6	1	-5	35*	1	8
COc1ccccc1OC(=O)c1cc2ccccc2oc1=O	0	-7	-1	-3	6	0	.
CC1CC(C)(C)CC2(C1)NC(=O)N(CC(=O)Nc1ccc3c(c1)OCO3)C2=O (stereo unspecified)	-2	0	3	.	6	.	.
CCOC(=O)Cc1nnc(NC(=O)CCc2ccccc2)s1	-17	-4	0	-5	-3	-1	.
O=C1c2ccccc2C(=O)c2c(NCCCN(CCO)CCO)cccc21	-8	-9	.	.	30*	.	28
CCc1nnc(NC(=O)CCc2ccc(C)o2)s1	0	9	2	-1	1	0	.
O=C(N/N=C/c1ccco1)c1cccc(N2CCCC2=O)c1	3	-24	0	5	1	2	.
Cc1c(C(=O)N2CCC(C)(C(=O)NS(=O)(=O)C3CC3)C2)oc2ccccc12 (stereo unspecified)	0	-1	.	.	1	.	.
CC(=O)Oc1ccc2oc(/C=C/N(C)C)c([N+](=O)[O-])c2c1	3	-31	6	-18	45*	-6	36
C/C(=C/c1oc2ccc(O)cc2c1[N+](=O)[O-])N(C)C	.	-17	10	-19	43*	-9	32
O=C(O)c1ccccc1C(=O)Nc1ccc(Nc2ccccc2)cc1	-2	5	5	.	33*	.	11
CCn1c(O)c(/C=N/n2cnnc2)sc1=S	0	15	-3	-12	30*	-3	3
O=C1C(Cl)=C(Nc2ccccc2)C(=O)c2ccccc21	12	-32	5	-17	-24	0	.
Cc1cc2cc(CNC(=S)Nc3ccc(OC(F)F)cc3)ccc2n1C	0	-28	22	-93	47*	3	19
O=C(O)c1cccc(N2C(=O)CSC2=S)c1	4	-65	0	6	36*	2	8

Screening data from PubChem BioAssay.
